Measured values from ChEMBL document CHEMBL2396597, “Synthesis and evaluation of novel orally active p53-MDM2 interaction inhibitors” (Bioorg Med Chem, 2013).

assay: Drug uptake in tumor of NOD/SCID mouse xenografted with human MV4-11 cells at 100 mg/kg, po measured at 2 hrs by LC-MS/MS analysis; type: ADME, organism-based, Neoplasm; set-up: dose 100 mg/kg, route oral; conditions: read-out: Drug uptake
In short: (§1)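 Tumor-bearing mice were given 100 mg/kg orally, suspended in Japanese Pharmacopoeia First Fluid (pH 1.2). Tumors were collected at 1, 2, 4, 6 and 24 h after dosing and homogenized. Tumor drug concentration was quantified by LC/MS/MS on an ODS column.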

CC[C@@H]1CC[C@@H](C(=O)N2CCN(C(C)=O)[C@H](C)C2)N1C(=O)C1=C(C(C)C)N2C(=N[C@@](C)(c3ccc(Cl)cc3)[C@H]2c2ccc(Cl)cc2)S1 and CC(C)C1=C(C(=O)N2[C@H](C)CC[C@H]2C(=O)N2CCN(C)[C@H](C)C2)SC2=N[C@@](C)(c3ccc(Cl)cc3)[C@@H](c3ccc(Cl)cc3)N21 are within 1.5-fold of each other in concentration at 2 h: 32700 ng/mL for the first, 23300 ng/mL for the second.

assay: Drug uptake in tumor of NOD/SCID mouse xenografted with human MV4-11 cells at 100 mg/kg, po measured at 1 hr by LC-MS/MS analysis; type: ADME, organism-based, Neoplasm; set-up: dose 100 mg/kg, route oral; conditions: read-out: Drug uptake; in short: as §1

Going from CC[C@@H]1CC[C@@H](C(=O)N2CCN(C(C)=O)[C@H](C)C2)N1C(=O)C1=C(C(C)C)N2C(=N[C@@](C)(c3ccc(Cl)cc3)[C@H]2c2ccc(Cl)cc2)S1 to CC(C)C1=C(C(=O)N2[C@H](C)CC[C@H]2C(=O)N2CCN(C)[C@H](C)C2)SC2=N[C@@](C)(c3ccc(Cl)cc3)[C@@H](c3ccc(Cl)cc3)N21, the concentration at 1 h falls from 31500 ng/mL to 18900 ng/mL (1.7-fold).

assay: Drug uptake in tumor of NOD/SCID mouse xenografted with human MV4-11 cells at 100 mg/kg, po measured at 24 hrs by LC-MS/MS analysis; type: ADME, organism-based, Neoplasm; set-up: dose 100 mg/kg, route oral; conditions: read-out: Drug uptake; in short: as §1

CC(C)C1=C(C(=O)N2[C@H](C)CC[C@H]2C(=O)N2CCN(C)[C@H](C)C2)SC2=N[C@@](C)(c3ccc(Cl)cc3)[C@@H](c3ccc(Cl)cc3)N21 showed a concentration at 24 h of 4300 ng/mL.

assay: Plasma concentration in NOD/SCID mouse at 100 mg/kg, po measured at 2 hrs; type: ADME, organism-based; set-up: dose 100 mg/kg, route oral; conditions: not given

Going from CC[C@@H]1CC[C@@H](C(=O)N2CCN(C(C)=O)[C@H](C)C2)N1C(=O)C1=C(C(C)C)N2C(=N[C@@](C)(c3ccc(Cl)cc3)[C@H]2c2ccc(Cl)cc2)S1 to CC(C)C1=C(C(=O)N2[C@H](C)CC[C@H]2C(=O)N2CCN(C)[C@H](C)C2)SC2=N[C@@](C)(c3ccc(Cl)cc3)[C@@H](c3ccc(Cl)cc3)N21, the concentration at 2 h falls from 68400 ng/mL to 7800 ng/mL (8.8-fold).

assay: Metabolic stability in mouse liver microsomes assessed as compound remaining at 1 uM after 30 mins by LC-MS/MS analysis; type: ADME, Microsome; conditions: read-out: Stability
In short: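 Compound at 1 μM final was incubated with mouse hepatic microsomes (0.5 mg/mL protein) in sodium phosphate buffer pH 7.4 at 37°C. Reaction was started with an NADPH-generating system and stopped with MeOH after 30 min. Samples were centrifuged, and loss of parent was measured by LC-MS/MS as % remaining.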

Compared with CC(C)C1=C(C(=O)N2CCC[C@H]2C(=O)N(C)C)SC2=N[C@@](C)(c3ccc(Cl)cc3)[C@@H](c3ccc(Cl)cc3)N21, CC(C)C1=C(C(=O)N2[C@@H](C)CC[C@H]2C(=O)N(C)C)SC2=N[C@@](C)(c3ccc(Cl)cc3)[C@@H](c3ccc(Cl)cc3)N21 is higher in remaining at 0.5 h, 1 µM: 9% for the first, 39% for the second.

Going from CC[C@@H]1CC[C@@H](C(=O)N2CCN(C)CC2)N1C(=O)C1=C(C(C)C)N2C(=N[C@@](C)(c3ccc(Cl)cc3)[C@H]2c2ccc(Cl)cc2)S1 to CC(C)C1=C(C(=O)N2[C@H](C)CC[C@H]2C(=O)N2CCN(C)CC2)SC2=N[C@@](C)(c3ccc(Cl)cc3)[C@@H](c3ccc(Cl)cc3)N21, the remaining at 0.5 h, 1 µM falls from 50% to 25%.

Compared with CC[C@@H]1CC[C@@H](C(=O)N(C)C)N1C(=O)C1=C(C(C)C)N2C(=N[C@@](C)(c3ccc(Cl)cc3)[C@H]2c2ccc(Cl)cc2)S1, CC[C@H]1CC[C@@H](C(=O)N(C)C)N1C(=O)C1=C(C(C)C)N2C(=N[C@@](C)(c3ccc(Cl)cc3)[C@H]2c2ccc(Cl)cc2)S1 is lower in remaining at 0.5 h, 1 µM: 70% for the first, 47% for the second.

Compared with CC(=O)N1CCN(C(=O)[C@@H]2CC[C@@H](C)N2C(=O)C2=C(C(C)C)N3C(=N[C@@](C)(c4ccc(Cl)cc4)[C@H]3c3ccc(Cl)cc3)S2)C[C@@H]1C, CC(=O)N1CCN(C(=O)[C@@H]2CC[C@@H](C)N2C(=O)C2=C(C(C)C)N3C(=N[C@@](C)(c4ccc(Cl)cc4)[C@H]3c3ccc(Cl)cc3)S2)C[C@H]1C is lower in remaining at 0.5 h, 1 µM: 65% for the first, 55% for the second.

Compared with CC(C)C1=C(C(=O)N2[C@H](C)CC[C@H]2C(=O)N2CCN(C)C(C)(C)C2)SC2=N[C@@](C)(c3ccc(Cl)cc3)[C@@H](c3ccc(Cl)cc3)N21, CC(C)C1=C(C(=O)N2[C@H](C)CC[C@H]2C(=O)N2CCN(C)[C@H](C)C2)SC2=N[C@@](C)(c3ccc(Cl)cc3)[C@@H](c3ccc(Cl)cc3)N21 is lower in remaining at 0.5 h, 1 µM: 84% for the first, 74% for the second.

Compared with CC[C@@H]1CC[C@@H](C(=O)N2CCN(C(C)=O)[C@H](C)C2)N1C(=O)C1=C(C(C)C)N2C(=N[C@@](C)(c3ccc(Cl)cc3)[C@H]2c2ccc(Cl)cc2)S1, CC[C@@H]1CC[C@@H](C(=O)N2CCN(C(C)=O)[C@@H](C)C2)N1C(=O)C1=C(C(C)C)N2C(=N[C@@](C)(c3ccc(Cl)cc3)[C@H]2c2ccc(Cl)cc2)S1 is lower in remaining at 0.5 h, 1 µM: 59% for the first, 54% for the second.

Going from CC[C@@H]1CC[C@@H](C(=O)N2CCOCC2)N1C(=O)C1=C(C(C)C)N2C(=N[C@@](C)(c3ccc(Cl)cc3)[C@H]2c2ccc(Cl)cc2)S1 to CC[C@@H]1CC[C@@H](C(=O)N2CCN(C)[C@@H](C)C2)N1C(=O)C1=C(C(C)C)N2C(=N[C@@](C)(c3ccc(Cl)cc3)[C@H]2c2ccc(Cl)cc2)S1, the remaining at 0.5 h, 1 µM rises from 6% to 69%.

Compared with CC[C@@H]1CC[C@@H](C(=O)N2CCN(C(C)=O)CC2)N1C(=O)C1=C(C(C)C)N2C(=N[C@@](C)(c3ccc(Cl)cc3)[C@H]2c2ccc(Cl)cc2)S1, CC(=O)N1CCN(C(=O)[C@@H]2CC[C@@H](C)N2C(=O)C2=C(C(C)C)N3C(=N[C@@](C)(c4ccc(Cl)cc4)[C@H]3c3ccc(Cl)cc3)S2)CC1 is lower in remaining at 0.5 h, 1 µM: 38% for the first, 13% for the second.

Going from CC[C@@H]1CC[C@@H](C(=O)N2CCN(C)[C@H](C)C2)N1C(=O)C1=C(C(C)C)N2C(=N[C@@](C)(c3ccc(Cl)cc3)[C@H]2c2ccc(Cl)cc2)S1 to CC(C)C1=C(C(=O)N2[C@H](C)CC[C@H]2C(=O)N2CCN(C)[C@@H](C)C2)SC2=N[C@@](C)(c3ccc(Cl)cc3)[C@@H](c3ccc(Cl)cc3)N21, the remaining at 0.5 h, 1 µM falls from 76% to 63%.

Compound CC(C)C1=C(C(=O)N2[C@H](C)CC[C@H]2C(=O)N(C)C)SC2=N[C@@](C)(c3ccc(Cl)cc3)[C@@H](c3ccc(Cl)cc3)N21 has a remaining at 0.5 h, 1 µM of 53%.

assay: Plasma concentration in NOD/SCID mouse at 100 mg/kg, po measured at 1 hr; type: ADME, organism-based; set-up: dose 100 mg/kg, route oral; conditions: not given

Compared with CC[C@@H]1CC[C@@H](C(=O)N2CCN(C(C)=O)[C@H](C)C2)N1C(=O)C1=C(C(C)C)N2C(=N[C@@](C)(c3ccc(Cl)cc3)[C@H]2c2ccc(Cl)cc2)S1, CC(C)C1=C(C(=O)N2[C@H](C)CC[C@H]2C(=O)N2CCN(C)[C@H](C)C2)SC2=N[C@@](C)(c3ccc(Cl)cc3)[C@@H](c3ccc(Cl)cc3)N21 is 8.6-fold lower in concentration at 1 h: 59600 ng/mL for the first, 6900 ng/mL for the second.

assay: Plasma concentration in NOD/SCID mouse at 100 mg/kg, po measured at 4 hrs; type: ADME, organism-based; set-up: dose 100 mg/kg, route oral; conditions: not given

Compared with CC[C@@H]1CC[C@@H](C(=O)N2CCN(C(C)=O)[C@H](C)C2)N1C(=O)C1=C(C(C)C)N2C(=N[C@@](C)(c3ccc(Cl)cc3)[C@H]2c2ccc(Cl)cc2)S1, CC(C)C1=C(C(=O)N2[C@H](C)CC[C@H]2C(=O)N2CCN(C)[C@H](C)C2)SC2=N[C@@](C)(c3ccc(Cl)cc3)[C@@H](c3ccc(Cl)cc3)N21 is 6.2-fold lower in concentration at 4 h: 46400 ng/mL for the first, 7500 ng/mL for the second.

assay: Plasma concentration in NOD/SCID mouse at 100 mg/kg, po measured at 6 hrs; type: ADME, organism-based; set-up: dose 100 mg/kg, route oral; conditions: not given

Compared with CC[C@@H]1CC[C@@H](C(=O)N2CCN(C(C)=O)[C@H](C)C2)N1C(=O)C1=C(C(C)C)N2C(=N[C@@](C)(c3ccc(Cl)cc3)[C@H]2c2ccc(Cl)cc2)S1, CC(C)C1=C(C(=O)N2[C@H](C)CC[C@H]2C(=O)N2CCN(C)[C@H](C)C2)SC2=N[C@@](C)(c3ccc(Cl)cc3)[C@@H](c3ccc(Cl)cc3)N21 is 8.5-fold lower in concentration at 6 h: 48200 ng/mL for the first, 5700 ng/mL for the second.

assay: AUC in NOD/SCID mouse at 100 mg/kg, po; type: ADME, organism-based; set-up: dose 100 mg/kg, route oral; conditions: plasma

First: CC[C@@H]1CC[C@@H](C(=O)N2CCN(C(C)=O)[C@H](C)C2)N1C(=O)C1=C(C(C)C)N2C(=N[C@@](C)(c3ccc(Cl)cc3)[C@H]2c2ccc(Cl)cc2)S1
Second: CC(C)C1=C(C(=O)N2[C@H](C)CC[C@H]2C(=O)N2CCN(C)[C@H](C)C2)SC2=N[C@@](C)(c3ccc(Cl)cc3)[C@@H](c3ccc(Cl)cc3)N21
The AUC of the first is 7.9-fold higher: 737 µg·h/mL for the first, 93.1 µg·h/mL for the second.

assay: Plasma concentration in NOD/SCID mouse at 100 mg/kg, po measured at 24 hrs; type: ADME, organism-based; set-up: dose 100 mg/kg, route oral; conditions: not given

Compared with CC[C@@H]1CC[C@@H](C(=O)N2CCN(C(C)=O)[C@H](C)C2)N1C(=O)C1=C(C(C)C)N2C(=N[C@@](C)(c3ccc(Cl)cc3)[C@H]2c2ccc(Cl)cc2)S1, CC(C)C1=C(C(=O)N2[C@H](C)CC[C@H]2C(=O)N2CCN(C)[C@H](C)C2)SC2=N[C@@](C)(c3ccc(Cl)cc3)[C@@H](c3ccc(Cl)cc3)N21 is 3-fold higher in concentration at 24 h: 100 ng/mL for the first, 300 ng/mL for the second.

assay: Drug uptake in tumor of NOD/SCID mouse xenografted with human MV4-11 cells at 100 mg/kg, po measured at 6 hrs by LC-MS/MS analysis; type: ADME, organism-based, Neoplasm; set-up: dose 100 mg/kg, route oral; conditions: read-out: Drug uptake; in short: as §1

CC[C@@H]1CC[C@@H](C(=O)N2CCN(C(C)=O)[C@H](C)C2)N1C(=O)C1=C(C(C)C)N2C(=N[C@@](C)(c3ccc(Cl)cc3)[C@H]2c2ccc(Cl)cc2)S1 and CC(C)C1=C(C(=O)N2[C@H](C)CC[C@H]2C(=O)N2CCN(C)[C@H](C)C2)SC2=N[C@@](C)(c3ccc(Cl)cc3)[C@@H](c3ccc(Cl)cc3)N21 are within 1.5-fold of each other in concentration at 6 h: 25200 ng/mL for the first, 27500 ng/mL for the second.

assay: Drug uptake in tumor of NOD/SCID mouse xenografted with human MV4-11 cells at 100 mg/kg, po measured at 4 hrs by LC-MS/MS analysis; type: ADME, organism-based, Neoplasm; set-up: dose 100 mg/kg, route oral; conditions: read-out: Drug uptake; in short: as §1

CC[C@@H]1CC[C@@H](C(=O)N2CCN(C(C)=O)[C@H](C)C2)N1C(=O)C1=C(C(C)C)N2C(=N[C@@](C)(c3ccc(Cl)cc3)[C@H]2c2ccc(Cl)cc2)S1 and CC(C)C1=C(C(=O)N2[C@H](C)CC[C@H]2C(=O)N2CCN(C)[C@H](C)C2)SC2=N[C@@](C)(c3ccc(Cl)cc3)[C@@H](c3ccc(Cl)cc3)N21 are within 1.5-fold of each other in concentration at 4 h: 31200 ng/mL for the first, 27900 ng/mL for the second.
